For 4 compounds, IC50, Activity and inhibition results are on record in ChEMBL document CHEMBL1800058, “Lathyrane diterpenoids from the roots of Euphorbia micractina and their biological activities” (J Nat Prod, 2011).

Active and inactive are the calls of the source. The rule behind the calls is not given here.

Assay [1] relates to Human immunodeficiency virus 1. Put plainly: Antiviral activity against HIV1 harboring vesicular stomatitis virus glycoprotein infected in human 293T cells assessed as inhibition of viral replication after 48 hrs by luciferase activity based luminometer analysis. It counts as functional, organism-based. Particulars: Human immunodeficiency virus 1, HEK-293T.
The next assay deals with Aorta. As to the kind of experiment: Vasorelaxant activity in Sprague-Dawley rat […] thoracic aorta assessed as inhibition of phenylephrine-induced vasoconstriction at 10^-6 M relative to control. It counts as functional. Further details: scale not given: the % may be the effect or the level left. An outline of the steps: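 Read-out was percent relaxation of phenylephrine-precontracted vessels. Verapamil served as the positive control at the same test concentration.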

Assay [2] addresses T1, Tyrosine-protein phosphatase non-receptor type 1 (Homo sapiens) (UniProt P18031).
T1 sequence (whole entry): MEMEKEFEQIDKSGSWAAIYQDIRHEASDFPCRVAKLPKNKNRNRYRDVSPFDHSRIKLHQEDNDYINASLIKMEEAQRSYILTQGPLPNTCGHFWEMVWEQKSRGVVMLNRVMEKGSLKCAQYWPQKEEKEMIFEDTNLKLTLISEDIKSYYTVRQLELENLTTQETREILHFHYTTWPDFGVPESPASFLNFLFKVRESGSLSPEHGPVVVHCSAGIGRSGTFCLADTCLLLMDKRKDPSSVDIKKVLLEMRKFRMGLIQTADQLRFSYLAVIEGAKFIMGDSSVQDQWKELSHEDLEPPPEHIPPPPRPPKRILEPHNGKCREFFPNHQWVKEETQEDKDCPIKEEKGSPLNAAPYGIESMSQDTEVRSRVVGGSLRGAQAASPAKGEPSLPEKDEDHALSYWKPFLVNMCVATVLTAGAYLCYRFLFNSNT
Put plainly: Inhibition of human recombinant GST-tagged PTP1B assessed as conversion of para-nitrophenyl phosphate to para-nitrophenol at 10^-6 M after 10 mins by microplate spectrophotometer analysis.

A further assay has as its system Liver microsomes. As to the kind of experiment: Antioxidant activity against Fe2+-cystine-induced lipid peroxidation in rat liver microsomes at 10^-6 M after 15 mins by thiobarbituric acid method. The conditions noted are these: Microsome. It counts as functional. Background: Microsomes from liver hold many membrane-bound enzymes, among them those of drug oxidation.

For another assay, the system named is Bel-7402. As to the kind of experiment: Cytotoxicity against human Bel7402 cells at 10^-6 M after 96 hrs by MTT assay. It counts as functional, cell-based.
Another assay concerns A549. As to the kind of experiment: Cytotoxicity against human A549 cells at 10^-6 M after 96 hrs by MTT assay. It counts as functional, cell-based. Background: Tetrazolium dyes change colour on reduction, which living cells bring about.
For the next assay, the system named is BGC-823. As to the kind of experiment: Cytotoxicity against human BGC823 cells at 10^-6 M after 96 hrs by MTT assay. It counts as functional, cell-based.
For the next assay, the system named is MCF7. Put plainly: Cytotoxicity against human MCF7 cells at 10^-6 M after 96 hrs by MTT assay. It counts as functional, cell-based.
A further assay has as its system KETR3. As to the kind of experiment: Cytotoxicity against human Ketr3 cells at 10^-6 M after 96 hrs by MTT assay. It counts as functional, cell-based.
A further assay has as its system HCT-8. As to the kind of experiment: Cytotoxicity against human HCT8 cells at 10^-6 M after 96 hrs by MTT assay. It counts as functional, cell-based.
The test system of assay [3] is Human immunodeficiency virus 1. Put plainly: Antiviral activity against HIV1 harboring vesicular stomatitis virus glycoprotein infected in human 293T cells assessed as inhibition of viral replication at 10 uM after 48 hrs by luciferase activity based luminometer analysis. It counts as functional, organism-based.

For `C/C1=C\[C@H]2[C@@H](O)[C@@H](C)C[C@]2(OC(=O)/C=C/c2ccccc2)C(=O)/C(C)=C/[C@H]2[C@H](CC1)C2(C)C`, the IC50 (as a rule, the point on the concentration scale where inhibition reaches its midpoint) in assay [1] was determined as 8.2 µM. Further, the Activity in the assay with Aorta is recorded as <30%. For the same compound, in assay [2], the inhibition entry was “inactive”. The outcome in the assay on Liver microsomes, with Bel-7402, with A549, in the assay with BGC-823, with MCF7 and in the assay with KETR3 was inactive. The result in the assay with HCT-8 was inactive.
Turning to `C=C1CC[C@H]2[C@H](/C=C(\C)C(=O)[C@@]3(OC(=O)/C=C/c4ccccc4)C[C@H](C)[C@H](O)[C@@H]3[C@H]1O)C2(C)C`, the outcome (in [3]; in the assay on Liver microsomes; in the assay on Bel-7402; in the assay on A549; in the assay with BGC-823; in the assay on MCF7) was inactive. Moreover, the result in the assay with KETR3 and in the assay on HCT-8 was inactive. The Activity in the assay on Aorta is reported as <30%. In addition, in [2], the inhibition entry was “inactive”.
With `C/C1=C\[C@H]2[C@@H](O)[C@@H](C)C[C@]2(OC(=O)c2ccccc2)C(=O)/C(C)=C/[C@H]2[C@H](CC1)C2(C)C`, the outcome (in assay [3]; in the assay with Liver microsomes; in the assay with Bel-7402; in the assay on A549; with BGC-823; with MCF7) was inactive. Moreover, the outcome in the assay on KETR3 and in the assay on HCT-8 was inactive. The Activity in the assay on Aorta turned out to be 42%. The inhibition result in assay [2] is “inactive”.
Turning to `CC(=O)O[C@@H]1[C@H]2[C@@H](O)/C(C)=C\C[C@H]3[C@H](/C=C(\C)C(=O)[C@@]2(OC(=O)c2ccccc2)C[C@@H]1C)C3(C)C`, the outcome (in [3]; in the assay with Liver microsomes; in the assay on Bel-7402; in the assay on A549; in the assay with BGC-823; in the assay on MCF7) was inactive. For the same compound, the result in the assay on KETR3 and with HCT-8 was inactive. Besides, in the assay with Aorta, the Activity turned out to be 48%. For the same compound, in assay [2], the inhibition result is “inactive”.
